# Assay results from ChEMBL document CHEMBL1138421, “Synthesis and antiproliferative activity of (2R,3R)-disubstituted tetrahydropyrans. Part 2: Effect of side chain homologation” (2007).
# Legend:
# Assay type in all cases: functional
# A2780 = experiment: Antiproliferative activity against human A2780 cells after 48 hrs by sulforhodamine B assay; details: A2780, 48 h
# Summary of the method: (§1)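 Dose-response curves built per compound up to 100 μM maximum; percentage of growth (PG) computed, with GI₅₀, TGI and LC₅₀ taken as concentrations giving PG +50, 0 and −50. TGI and LC₅₀ reported only when below 100 μM. Values in μM, means of two to four experiments with standard deviation.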
# WiDr = experiment: Antiproliferative activity against human WiDr cells after 48 hrs by sulforhodamine B assay; summary of the method: as §1
# SW1573 = experiment: Antiproliferative activity against human SW1573 cells after 48 hrs by sulforhodamine B assay; details: SW1573, 48 h; for CC50: read-out: LC50 (the source's name); summary of the method: as §1
SMILES,GI50 (A2780) [µM],GI50 (SW1573) [µM],GI50 (WiDr) [µM],TGI (A2780) [µM],LC50 (concentration giving 50% net cell kill) (A2780) [µM],TGI (WiDr) [µM],TGI (SW1573) [µM],CC50 (SW1573) [µM]
CC(C)(C)[Si](C)(C)O[C@@H]1CCCO[C@@H]1CO/C=C/CO,> 100,> 100,> 100,,,,,
c1cc([C@H]2OC[C@H]3OCCC[C@H]3O2)ccc1[C@H]1OC[C@H]2OCCC[C@H]2O1,> 100,> 100,> 100,,,,,
O=C(COC[C@H]1OCCC[C@H]1O)OCc1ccccc1,> 100,> 100,> 100,,,,,
O=C(COC[C@H]1OCCC[C@@H]1O)OCc1ccccc1 (relative stereo),> 100,> 100,> 100,,,,,
CC(C)(C)[Si](C)(C)O[C@@H]1CCCO[C@@H]1COCC(=O)O (relative stereo),> 100,> 100,> 100,,,,,
COC(=O)/C=C/OC[C@H]1OCCC[C@H]1O[Si](C)(C)C(C)(C)C (relative stereo),30,50,36,82,,,,
CC(C)(C)[Si](C)(C)O[C@H]1CCCO[C@@H]1COCC(=O)OCc1ccccc1 (relative stereo),17,17,28,36,74,91,37,79
C=C[C@H]1CCC[C@@H]([C@H]2COC(C)(C)O2)O1,,,> 100,,,,,
CC(C)(C)[Si](C)(C)O[C@@H]1CCCO[C@@H]1COCC(=O)OCc1ccccc1,28,29,37,81,94,88,85,
C=CCOC[C@H]1OCCC[C@H]1O[Si](C)(C)C(C)(C)C (relative stereo),15,18,88,32,68,,39,85
CC(C)(C)[Si](C)(C)O[C@@H]1CCCO[C@@H]1CO (relative stereo),> 100,> 100,> 100,,,,,
c1cc([C@H]2OC[C@H]3OCCC[C@H]3O2)nc([C@H]2OC[C@H]3OCCC[C@H]3O2)c1,> 100,> 100,> 100,,,,,

# Continued, in another order:
GI50 (A2780) [µM],GI50 (SW1573) [µM],SMILES,GI50 (WiDr) [µM],TGI (A2780) [µM],LC50 (concentration giving 50% net cell kill) (A2780) [µM],TGI (WiDr) [µM],TGI (SW1573) [µM],CC50 (SW1573) [µM]
> 100,> 100,COC(=O)CCOC[C@H]1OCCC[C@H]1O[Si](C)(C)C(C)(C)C,> 100,,,,,
> 100,> 100,O=C1COC[C@H]2OCCC[C@H]2O1,> 100,,,,,
> 100,> 100,O=C1COC[C@H]2OCCC[C@@H]2O1 (relative stereo),> 100,,,,,
> 100,> 100,CC(C)(C)[Si](C)(C)O[C@H]1CCCO[C@@H]1CO (relative stereo),> 100,,,,,
> 100,> 100,c1ccc([C@H]2OC[C@H]3OCCC[C@H]3O2)cc1,> 100,,,,,
26,26,CC(C)(C)[Si](C)(C)O[C@@H]1CCCO[C@@H]1CO/C=C/C(=O)OCc1ccccc1,37,,,,,
> 100,> 100,CC(C)(C)[Si](C)(C)O[C@@H]1CCCO[C@@H]1COCCCO,> 100,,,,,
